XiGFP reactiv – reactivates the inactive X chromosome in mouse fibroblasts | XiGFP mouse fibroblasts, % GFP-positive cells imaging, 3 d; cells co-treated with 5-aza-dC sensitizer; scaled so ellipticine positive control = 100% | activation, % at 7.58 µM | hit rate 0.055% among 360,000 | AID 743238;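 active = mean normalized replicate activation at least 10% and every replicate at or above 10%; inconclusive = only one of the two criteria met; inactive = mean below 10% and not all replicates reach 10%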
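Schedule: 3 d treatment, 15 min room-temperature fixation; system: 68-5-11 XiGFP fibroblast line; buffer or medium: DMEM plus 5-aza-dC sensitizer; control set: ellipticine 6 µM positive control; compound: one concentration, pinned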
LGR2 antag – blocks bursicon-induced cAMP signaling via Drosophila LGR2; HEK293 LGR2, CRE-luciferase, bursicon-stimulated, 4 h; inhibition, % at 9.99 µM; hit rate 0.35% among 380,000; AID 720647;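 active = drop in luminescence signal, shown as inhibition above about 50% in the replicate tests, limit read from the data, passing the limit was not always enough; inconclusive = probably only some replicates passing the limit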;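 note: agonist challenge used bursicon conditioned medium at about half maximal strength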
TROY NFkB inh – TROY signaling inhibition; Q293 LMP1-TROYcd NF-kB luciferase reporter, 4 h; inhibition, % at 10 µM; hit rate 0.98% among 360,000;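 active = compounds whose plate-normalised and pattern-corrected inhibition of the luciferase reporter signal at the single screening dose is 50% or more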
CaV13 ICDI inh – Primary screen for inhibitors of IQ motif and Ca2+-dependent inactivation inhibitor domain binding in CACNA1D, Förster resonance energy transfer in living cells, …; HEK cells, CFP/YFP FRET ICDI-IQ, plate reader, 10 min; percent FRET-ratio fall versus neutral wells; inhibition, % at 12.3 µM; hit rate 0.098% among 340,000; AID 743397;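 active = mean replicate inhibition of at least 30% and at least 1% of replicates passing that level; inconclusive = only one of the two criteria is met; inactive = neither criterion is met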
TWEAK Fn14 block – TWEAK-Fn14 signaling inhibition; AID 1159606; inhibition, % at 10 µM; TWEAK-stimulated Fn14 reporter cells, luciferase luminescence, 8 h; hit rate 2% among 360,000; in the data active = inhibition above about 50%
Numbers stand for hits; . = inactive; ? = inconclusive; / = no result given; + = active, no number. Compounds with a hit are over-represented: about 2% of the library has one in this group of screens.

SMILES | XiGFP reactiv | LGR2 antag | TROY NFkB inh | CaV13 ICDI inh | TWEAK Fn14 block
CN(C)/C=N/C(=S)Nc1ccccc1Cl | . | / | . | . | .
CN(C)S(=O)(=O)c1cc(NC(=O)CSc2nn(-c3ccc(Cl)cc3)c(=S)s2)ccc1Cl | . | . | . | . | 83
O=C(CN1CCN(S(=O)(=O)c2ccccc2)CC1)NC(=O)NCc1ccccc1 | / | / | . | . | .
C[C@@H]1CN([C@@H](C)CO)C(=O)c2cccc(NC(=O)c3cnccn3)c2O[C@@H]1CN(C)Cc1ccc(C(F)(F)F)cc1 | . | . | / | / | /
CC(=O)Oc1ccc2occ(-c3ccccc3)c2c1 | . | . | . | . | 54
Cc1ccc(C(=O)Sc2cccccc2=O)cc1 | . | . | . | . | 102
CC1CCN(c2ncnc3c2cnn3-c2ccccc2)CC1 | . | . | . | . | .
CCOC(=O)c1ccc(NC(C)=O)c([N+](=O)[O-])c1 | . | . | 69 | . | 59
Brc1ccc2ncnc(Nc3cccc4ccccc34)c2c1 | / | . | . | / | 61
Cc1ccc2nc(N(CCCN(C)C)C(=O)c3sc4ccccc4c3Cl)sc2c1 | / | . | 50.4 | . | 73.3
CCOc1cc(C(=O)Nc2cccnc2)cc(OCC)c1OCC | . | . | 52 | . | .
Cc1nc(-c2ccc(NC(=O)c3ccco3)cc2)cs1 | . | 93 | 50 | . | 97
CCC(=O)N(C)C[C@H]1Oc2ncc(-c3ccccc3C)cc2C(=O)N([C@@H](C)CO)C[C@@H]1C | . | . | / | / | /
Cc1ccc2nc(-c3ccc(NC(=O)Cc4cccs4)cc3)[nH]c2c1 | / | . | . | . | .
CC(C)(Sc1ccc(CCN(CCCCC2CCCCC2)C(=O)NC2CCCCC2)cc1)C(=O)O | . | . | 51 | . | .
CC(C)CC#Cc1ccc2c(c1)O[C@@H](CN(C)C(=O)c1ccncc1)[C@@H](C)CN([C@@H](C)CO)S2(=O)=O | . | . | / | / | /
COc1ccc2cc3c(N)nn(C(=O)c4ccc(F)cc4)c3nc2c1 | . | . | . | . | 55
COc1cc(C(=O)Nc2ccc(C)cn2)ccc1OCC(=O)N1CCOCC1 | . | . | . | . | .
Cc1cccc(NC(=O)CSc2nnc(NC(=O)CN3CCCCC3)s2)c1 | . | . | / | . | /
O=C(C1CCC1)N1CC2(C1)[C@H](c1ccccc1)[C@@H](CO)N2Cc1cncnc1 | . | . | / | / | /
CC(=O)c1ccc(OCc2cc(C(=O)N(C)C(C)c3ccon3)no2)cc1 (configuration not stated) | . | . | . | . | 84
Cc1cc(C)c(O)c(-c2cc(C(=O)Nc3ccc(S(=O)(=O)N4CCOCC4)cc3)[nH]n2)c1 | / | / | 69.8 | . | 63.5
Cc1ccccc1Oc1cc(NC(=O)CCCn2nc(C)c([N+](=O)[O-])c2C)cc([N+](=O)[O-])c1 | . | . | . | . | 63.3
CCC(=O)N1CC(=O)N2[C@H](CO)[C@@H](c3ccc(-c4ccccc4F)cc3)[C@@H]2C1 | . | . | / | / | /
Cc1noc(C)c1S(=O)(=O)Nc1cccc2c1O[C@@H](CN(C)Cc1ccc(C(=O)Nc3ccccc3N)cc1)[C@@H](C)CN([C@@H](C)CO)C2=O | . | . | / | / | /
SMILES | XiGFP reactiv | LGR2 antag | TROY NFkB inh | CaV13 ICDI inh | TWEAK Fn14 block
COc1ccc(-c2nc(-c3ccccn3)no2)cc1 | . | 100 | 83 | . | 102
Cc1cccc(S(=O)(=O)N2CCCCN3[C@H](CO)[C@@H](c4ccc(C#CC(C)C)cc4)[C@@H]3C2)c1 | . | . | / | / | /
COc1ccc(-c2nc(NC(=O)c3ccc(OCC(=O)N4CCOCC4)c(OC)c3)sc2C)cc1 | . | . | . | . | 58
COc1ccc(N2CCN(C(=O)c3ccc(OCc4c(C)noc4C)c(OC)c3)CC2)cc1 | / | / | . | . | .
C[C@H]1CN([C@@H](C)CO)C(=O)Cc2cc(NS(=O)(=O)c3cccs3)ccc2O[C@H]1CN(C)S(=O)(=O)c1ccccc1 | . | . | / | / | /
Cc1ccccc1C(=O)Oc1cccc(Nc2ncnc3ccccc23)c1 | / | / | 51 | / | 53
COc1ccccc1N1CCN(C(=S)Nc2ccc3nc(N4CCOCC4)cc(C)c3c2)CC1 | . | . | . | . | 51.6
CC1CCN(C2=NC(=O)/C(=C/c3cccc(O)c3)S2)CC1 | . | . | . | . | .
COc1ccc(CNC(=O)c2cc(S(=O)(=O)N3CCOCC3)cn2C)cc1 | . | . | . | . | .
CNC[C@H]1Oc2ccc(NS(C)(=O)=O)cc2C(=O)N(C)C[C@H]1C | . | / | / | / | /
COc1ccc(Cl)cc1NC(=O)c1cnc2sccn2c1=O | . | . | . | . | .
CN(C(=O)c1cccc(NC(=O)Cc2ccc(NC(=O)C3CCCN(C(=O)CCc4ccccc4)C3)cc2)c1)C1CCCC1 (configuration not stated) | . | . | . | . | 53
COc1ccc(-c2noc(CCCC(=O)O)n2)cc1 | / | / | . | . | 78
CCc1nc2ccccc2c(C(=O)OCC(=O)Nc2cccc(S(=O)(=O)N3CCOCC3)c2)c1C | / | / | 68.1 | . | 96.6
CCCOc1ccc(C(=O)Nc2cccnc2)cc1 | . | . | . | . | .
CCc1nnc(NC(=O)CN2CCC(O)(c3ccccc3OC)CC2)s1 | / | . | . | . | .
O=C(CN1CCN(S(=O)(=O)c2ccccc2)CC1)NC(=O)NCc1ccco1 | . | . | . | . | 94
O=C(Nc1ccc(Oc2ccc(NC(=O)Nc3ccc([N+](=O)[O-])cc3)cc2)cc1)Nc1ccc([N+](=O)[O-])cc1 | . | . | . | . | 86.8
CCn1c(SCC(=O)N/N=C/c2ccc(C)o2)nnc1-c1ccc(C(C)(C)C)cc1 | . | . | . | . | .
